Bioassay records (PubChem BioAssay)
ABHD5 PLIN5 PPI = ABHD5-PLIN5 interaction inhibitors, primary screen, cell lysate, split luciferase complementation, luminescence; Perilipin-5 (Homo sapiens) + 1-acylglycerol-3-phosphate O-acyltransferase ABHD5 (Homo …; Split G. princeps luciferase complementation, 4 h; inhibition, % at 4 µM; 0.78% of 360,000 active;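 active means inhibition above the mean inhibition across every tested compound plus 3 SD, cut at about 22% in these data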;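 further: 0% = DMSO only wells and the 100% control is not disclosed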
Exocytosis inh = LAMP-1 surface exposure blockers, TALL-104 cells – cell-based, flow cytometry, MLPCN library, primary screen | inhibition, % at 10 µM | AID 651702, 2012 | TALL-104 LAMP-1 surface exposure; cells stimulated with thapsigargin and PMA | 0.66% of 360,000 active;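 active means inhibition above about 55%, limit read from the data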
XBP1 UPR activ = activators of adaptive XBP1 UPR arm, primary screen, cell-based, CHO-XBP1 luciferase reporter, luminescence, uHTS | 0.33% of 330,000 active | activation, % at 20 µM | IRE1-XBP1 UPR activation; percent of tunicamycin response, DMSO as zero | AID 463104, 2010;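 active means versus positive control, 20 µM dose yields 30% or more activation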;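 further: 100% = tunicamycin at 10 µg/mL and 0% = DMSO only wells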
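Material: CHO-XBP1 cells stably carrying IRE1-XBP1-driven luciferase reporter / Amount: 1000 cells per well / Compound: 20 µM, 1% DMSO / Times: 6 h treatment, 37 °C / Detection: luciferase luminescence / Measure: % activation of reporter signal versus tunicamycin and DMSO controls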
Mdm2-MdmX inh = inhibitors of human Mdm2-MdmX association, primary screen, cell-based, luminescence, split luciferase, SaOS-2, uHTS | 3% of 330,000 active | inhibition, % at 8 µM | SaOS-2 split-luciferase Mdm2/MdmX complementation | AID 485346, 2010;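 active means inhibition of at least 50% at 8 µM in the primary screen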
UPR CHOP act = activators of apoptotic CHOP UPR arm, primary screen, cell-based, CHO-CHOP luciferase reporter, luminescence, uHTS. 0.34% of 330,000 active. activation, % at 10 µM. UPR activation; percent of tunicamycin response over DMSO baseline. AID 449763, 2010;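 active means at 10 µM dose, activation of 40% or more, normalized to positive control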;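 further: 100% = tunicamycin at 10 µg/mL and 0% = DMSO alone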
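Evaluation: % reporter activation, DMSO baseline versus tunicamycin full activation; System: CHO-CHOP luciferase reporter cell line; Input: 500 cells/well; Incubation: 6 h compound treatment, 37 °C; Measured by: Steady-Glo luciferase luminescence; Dosing: one dose, 10 µM in 0.5% DMSO; Buffer or medium: F12 medium, 10% FBS; Benchmarks: positive tunicamycin 10 µg/mL, negative DMSO alone.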
ABHD5-PLIN5 conf = ABHD5-PLIN5 interaction inhibitors, confirmation, biochemical, luminescence; shares compounds with ABHD5 PLIN5 PPI; inhibition, % at 4 µM; 67% of 2,200 active; in the data active means inhibition above about 23%;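 further: 0% = DMSO vehicle wells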
HNF4 counter = HNF4 dimerization inhibitors, counter-screen for ABHD5-PLIN5 interaction inhibitor project, biochemical, split-luciferase complementation, luminescence; shares compounds with ABHD5 PLIN5 PPI; inhibition, % at 4 µM; 77% of 2,200 active;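 active means mean inhibition across replicate wells exceeding the computed hit threshold, cut at about 13% in these data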;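 further: light from luciferase halves that rejoin when HNF4 fusion proteins dimerize; 0% = DMSO only wells and the 100% control is not given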
Active calls of the source: *. Compounds with a hit are over-represented: about 4% of the library has one in this group of screens.

How did COc1nnc(-c2ccc(N3CCOCC3)c(NC(=O)c3ccco3)c2)c2ccccc12 do in these assays?
ABHD5 PLIN5 PPI: -3.6; Exocytosis inh: -2.1; XBP1 UPR activ: 7.0; Mdm2-MdmX inh: 31.9; UPR CHOP act: -1.6

Results for O=C(Nc1ccc(Cl)c(-c2nc3ccccc3[nH]2)c1)c1ccc2c(c1)OCO2 ?
ABHD5 PLIN5 PPI: 5.1; Exocytosis inh: -6.1; XBP1 UPR activ: 5.1; Mdm2-MdmX inh: 5.5; UPR CHOP act: 2.2

Results for CN=Cc1nc(-c2ccccc2)oc1O ?
ABHD5 PLIN5 PPI: 2.6; Exocytosis inh: -1.1; XBP1 UPR activ: -1.7; Mdm2-MdmX inh: -12.0; UPR CHOP act: 4.3

How did Cc1cccc(NC(=O)CSc2ncnc3nc[nH]c23)c1C do in these assays?
ABHD5 PLIN5 PPI: 10.5; Exocytosis inh: 0.6; XBP1 UPR activ: -1.3; Mdm2-MdmX inh: 4.4; UPR CHOP act: -0.2

Results for C[C@H](NC(=O)c1nc[nH]c1C(=O)NC1CCN(C(=O)OC(C)(C)C)CC1)C(=O)OC(C)(C)C ?
ABHD5 PLIN5 PPI: -1.8; Exocytosis inh: -9.0; XBP1 UPR activ: -2.0; Mdm2-MdmX inh: -8.0; UPR CHOP act: 1.6

What do the screens show for `COc1ccc2sc(-c3ccccc3OC)c(-c3ccc(OCCN(C)C)cc3)c2c1`?
ABHD5 PLIN5 PPI: 15.7; Exocytosis inh: 24.2; XBP1 UPR activ: 4.1; Mdm2-MdmX inh: 11.1; UPR CHOP act: 2.1

How did CN(C)c1ccc(-c2[nH][nH]c(=O)c2NC(=O)c2ccc3ccccc3n2)cc1 do in these assays?
ABHD5 PLIN5 PPI: 54.2*; Exocytosis inh: -2.8; ABHD5-PLIN5 conf: -52.1; HNF4 counter: 47.9*

Results for COc1cccc2sc(N(CCCN(C)C)C(=O)COc3ccc(Cl)cc3)nc12 ?
ABHD5 PLIN5 PPI: 28.7*; Exocytosis inh: 4.9; XBP1 UPR activ: -1.9; Mdm2-MdmX inh: -4.3; UPR CHOP act: 0.7; ABHD5-PLIN5 conf: 23.1*; HNF4 counter: 8.3

How did O=C1/C(=C/c2ccncc2)CCc2ccccc21 do in these assays?
ABHD5 PLIN5 PPI: 34.4*; Exocytosis inh: -0.7; XBP1 UPR activ: -2.0; Mdm2-MdmX inh: 38.7; UPR CHOP act: 1.2; ABHD5-PLIN5 conf: 62.3*; HNF4 counter: 59.0*

How did Cc1nnc(N=c2ssnc2Cl)o1 do in these assays?
ABHD5 PLIN5 PPI: 47.2*; Exocytosis inh: -18.3; XBP1 UPR activ: -2.3; Mdm2-MdmX inh: 47.8; UPR CHOP act: 34.2; ABHD5-PLIN5 conf: 97.5*; HNF4 counter: 110.1*

What do the screens show for `CCCCCCCCCC(=O)N/N=C(\C)c1cccnc1`?
ABHD5 PLIN5 PPI: 0.0; Exocytosis inh: -2.0; XBP1 UPR activ: -1.7; Mdm2-MdmX inh: -9.2; UPR CHOP act: -1.4

How did CCCCOC(=O)Nc1cc(C(=O)OC)ccc1C(=O)OC do in these assays?
ABHD5 PLIN5 PPI: 27.6*; Exocytosis inh: 1.3; XBP1 UPR activ: -1.8; Mdm2-MdmX inh: 17.7; UPR CHOP act: -1.8; ABHD5-PLIN5 conf: 42.6*; HNF4 counter: 5.5

How did CCN(CC)CCN(C(=O)c1ccc2c(c1)OCCO2)c1nc2cc3c(cc2s1)OCO3 do in these assays?
ABHD5 PLIN5 PPI: 0.9; Exocytosis inh: -1.2; XBP1 UPR activ: -5.6; Mdm2-MdmX inh: 1.6; UPR CHOP act: -0.7
